Assay results reported in ChEMBL document CHEMBL2390854, “Green synthesis of tetrahydropyrimidine analogues and evaluation of their antimicrobial activity” (2013).
Values after ≈ are worked out from the molar mass of the structure shown.

How the values were obtained:
Staphylococcus aureus = assay: Antibacterial activity against Staphylococcus aureus NCIM 2901 by broth dilution method; type: functional
Procedure, shortened: (§1)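 MIC by broth dilution following CLSI guidelines. Ciprofloxacin and ampicillin served as reference drugs.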

Aspergillus niger = assay: Antifungal activity against Aspergillus niger NCIM 1196 by agar dilution method; type: functional
Procedure, shortened: (§2)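 MIC determined by standard agar dilution per CLSI guidelines. Fluconazole and miconazole were reference drugs, and dimethyl sulfoxide was the solvent control.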

Candida albicans = assay: Antifungal activity against Candida albicans NCIM 3471 by agar dilution method; type: functional; procedure, shortened: as §2
Aspergillus flavus = assay: Antifungal activity against Aspergillus flavus NCIM 539 by agar dilution method; type: functional; procedure, shortened: as §2
Bacillus subtilis = assay: Antibacterial activity against Bacillus subtilis NCIM 2063 by broth dilution method; type: functional; procedure, shortened: as §1
Escherichia coli [1] = assay: Antibacterial activity against Escherichia coli NCIM 2256 by broth dilution method; type: functional; procedure, shortened: as §1
Escherichia coli [2] = assay: Antibacterial activity against Escherichia coli NCIM 2256 by broth dilution method

With `CCOC(=O)C1=C(C(=O)OCC)N(c2ccc(O)cc2)CN(c2ccc(O)cc2)C1` the MIC (Staphylococcus aureus) was 100 µg/mL (≈ 242 µM), the MIC (Aspergillus niger) was 50 µg/mL (≈ 121 µM) and the MIC (Candida albicans) was 75 µg/mL (≈ 182 µM). It also gave an MIC (Aspergillus flavus) of 50 µg/mL (≈ 121 µM), an MIC (Bacillus subtilis) of 40 µg/mL (≈ 97 µM) and an MIC (Escherichia coli [1]) of 50 µg/mL (≈ 121 µM).
Molecule `COC(=O)C1=C(C(=O)OC)N(c2nc3ccc(OC)cc3s2)CN(c2nc3ccc(OC)cc3s2)C1` has an MIC (Staphylococcus aureus) of 100 µg/mL (≈ 190 µM), an MIC (Aspergillus niger) of 12.5 µg/mL (≈ 23.7 µM) and an MIC (Candida albicans) of 25 µg/mL (≈ 47.5 µM). The MIC (Aspergillus flavus) was 12.5 µg/mL (≈ 23.7 µM), the MIC (Bacillus subtilis) was 25 µg/mL (≈ 47.5 µM) and the MIC (Escherichia coli [1]) was 40 µg/mL (≈ 76 µM).
Work on `CCOC(=O)C1=C(C(=O)OCC)N(c2nc3ccc(OC)cc3s2)CN(c2nc3ccc(OC)cc3s2)C1` yielded an MIC (Staphylococcus aureus) of 100 µg/mL (≈ 180 µM), an MIC (Aspergillus niger) of 12.5 µg/mL (≈ 22.5 µM) and an MIC (Candida albicans) of 25 µg/mL (≈ 45.1 µM). The MIC (Aspergillus flavus) was 12.5 µg/mL (≈ 22.5 µM), the MIC (Bacillus subtilis) was 20 µg/mL (≈ 36.1 µM) and the MIC (Escherichia coli [1]) was 15 µg/mL (≈ 27 µM).
In the case of `COC(=O)C1=C(C(=O)OC)N(c2cccc([N+](=O)[O-])c2)CN(c2cccc([N+](=O)[O-])c2)C1`, the MIC (Staphylococcus aureus) was 80 µg/mL (≈ 181 µM), the MIC (Aspergillus niger) was 100 µg/mL (≈ 226 µM) and the MIC (Candida albicans) was 100 µg/mL (≈ 226 µM). It also gave an MIC (Aspergillus flavus) of 100 µg/mL (≈ 226 µM), an MIC (Bacillus subtilis) of 100 µg/mL (≈ 226 µM) and an MIC (Escherichia coli [1]) of 80 µg/mL (≈ 181 µM).
In the case of `COC(=O)C1=C(C(=O)OC)N(c2ccccn2)CN(c2ccccn2)C1`, the MIC (Staphylococcus aureus) was 80 µg/mL (≈ 226 µM), the MIC (Aspergillus niger) was 25 µg/mL (≈ 70.5 µM) and the MIC (Candida albicans) was 25 µg/mL (≈ 70.5 µM). It also gave an MIC (Aspergillus flavus) of 12.5 µg/mL (≈ 35.3 µM), an MIC (Bacillus subtilis) of 40 µg/mL (≈ 113 µM) and an MIC (Escherichia coli [1]) of 60 µg/mL (≈ 169 µM).
`COC(=O)C1=C(C(=O)OC)N(c2ccc(O)cc2)CN(c2ccc(O)cc2)C1` gave an MIC (Staphylococcus aureus) of 90 µg/mL (≈ 234 µM), an MIC (Aspergillus niger) of 50 µg/mL (≈ 130 µM) and an MIC (Candida albicans) of 75 µg/mL (≈ 195 µM). The MIC (Escherichia coli [2]) was 80 µg/mL (≈ 208 µM), the MIC (Aspergillus flavus) was 50 µg/mL (≈ 130 µM) and the MIC (Escherichia coli [1]) was 80 µg/mL (≈ 208 µM).
Molecule `CC1(C)S[C@@H]2[C@H](NC(=O)[C@H](N)c3ccccc3)C(=O)N2[C@H]1C(=O)O` [AMPICILLIN] has an MIC (Staphylococcus aureus) of 50 µg/mL (≈ 143 µM), an MIC (Escherichia coli [2]) of 50 µg/mL (≈ 143 µM) and an MIC (Escherichia coli [1]) of 50 µg/mL (≈ 143 µM).
Molecule `CCOC(=O)C1=C(C(=O)OCC)N(c2cccc([N+](=O)[O-])c2)CN(c2cccc([N+](=O)[O-])c2)C1` has an MIC (Staphylococcus aureus) of 100 µg/mL (≈ 213 µM), an MIC (Aspergillus niger) of 100 µg/mL (≈ 213 µM) and an MIC (Candida albicans) of 100 µg/mL (≈ 213 µM). For the same molecule, the MIC (Aspergillus flavus) was 100 µg/mL (≈ 213 µM), the MIC (Bacillus subtilis) was 60 µg/mL (≈ 128 µM) and the MIC (Escherichia coli [1]) was 100 µg/mL (≈ 213 µM).
Molecule `CCOC(=O)C1=C(C(=O)OCC)N(c2ccc(Cl)cc2)CN(c2ccc(Cl)cc2)C1` has an MIC (Staphylococcus aureus) of 80 µg/mL (≈ 178 µM), an MIC (Aspergillus niger) of 25 µg/mL (≈ 55.6 µM) and an MIC (Candida albicans) of 25 µg/mL (≈ 55.6 µM). It also gave an MIC (Aspergillus flavus) of 25 µg/mL (≈ 55.6 µM), an MIC (Bacillus subtilis) of 25 µg/mL (≈ 55.6 µM) and an MIC (Escherichia coli [1]) of 15 µg/mL (≈ 33.4 µM).
`O=C(O)c1cn(C2CC2)c2cc(N3CCNCC3)c(F)cc2c1=O` [CIPROFLOXACIN] showed an MIC (Bacillus subtilis) of 25 µg/mL (≈ 75.4 µM) and an MIC (Escherichia coli [1]) of 15 µg/mL (≈ 45.3 µM).
With `CCOC(=O)C1=C(C(=O)OCC)N(c2ccccn2)CN(c2ccccn2)C1` the MIC (Staphylococcus aureus) was 100 µg/mL (≈ 261 µM), the MIC (Aspergillus niger) was 25 µg/mL (≈ 65.4 µM) and the MIC (Candida albicans) was 25 µg/mL (≈ 65.4 µM). The MIC (Aspergillus flavus) was 12.5 µg/mL (≈ 32.7 µM), the MIC (Bacillus subtilis) was 20 µg/mL (≈ 52.3 µM) and the MIC (Escherichia coli [1]) was 60 µg/mL (≈ 157 µM).
Molecule `CCOC(=O)C1=C(C(=O)OCC)N(c2ccccc2)CN(c2ccccc2)C1` has an MIC (Staphylococcus aureus) of 60 µg/mL (≈ 158 µM), an MIC (Aspergillus niger) of 25 µg/mL (≈ 65.7 µM) and an MIC (Candida albicans) of 50 µg/mL (≈ 131 µM). For the same molecule, the MIC (Aspergillus flavus) was 25 µg/mL (≈ 65.7 µM), the MIC (Bacillus subtilis) was 25 µg/mL (≈ 65.7 µM) and the MIC (Escherichia coli [1]) was 15 µg/mL (≈ 39.4 µM).
`COC(=O)C1=C(C(=O)OC)N(c2ccccc2)CN(c2ccccc2)C1` gave an MIC (Staphylococcus aureus) of 90 µg/mL (≈ 255 µM), an MIC (Aspergillus niger) of 25 µg/mL (≈ 70.9 µM) and an MIC (Candida albicans) of 50 µg/mL (≈ 142 µM). It also gave an MIC (Aspergillus flavus) of 25 µg/mL (≈ 70.9 µM), an MIC (Bacillus subtilis) of 30 µg/mL (≈ 85.1 µM) and an MIC (Escherichia coli [1]) of 60 µg/mL (≈ 170 µM).
With `COC(=O)C1=C(C(=O)OC)N(c2ccc(Cl)cc2)CN(c2ccc(Cl)cc2)C1` the MIC (Staphylococcus aureus) was 100 µg/mL (≈ 237 µM), the MIC (Aspergillus niger) was 25 µg/mL (≈ 59.3 µM) and the MIC (Candida albicans) was 25 µg/mL (≈ 59.3 µM). It also gave an MIC (Aspergillus flavus) of 25 µg/mL (≈ 59.3 µM), an MIC (Bacillus subtilis) of 40 µg/mL (≈ 94.9 µM) and an MIC (Escherichia coli [1]) of 60 µg/mL (≈ 142 µM).
For `OC(Cn1cncn1)(Cn1cncn1)c1ccc(F)cc1F` [FLUCONAZOLE], the MIC (Aspergillus niger) was 25 µg/mL (≈ 81.6 µM), the MIC (Candida albicans) was 40 µg/mL (≈ 131 µM) and the MIC (Aspergillus flavus) was 25 µg/mL (≈ 81.6 µM).
`Clc1ccc(COC(Cn2ccnc2)c2ccc(Cl)cc2Cl)c(Cl)c1` (stereo not drawn) [MICONAZOLE] gave an MIC (Aspergillus niger) of 12.5 µg/mL (≈ 30 µM), an MIC (Candida albicans) of 12.5 µg/mL (≈ 30 µM) and an MIC (Aspergillus flavus) of 12.5 µg/mL (≈ 30 µM).
